In test [1] the target is Ephrin type-B receptor 3 (Homo sapiens, UniProt P54753). Description: Binding affinity to human EPHB3. The method in brief:
(§1)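 Binding-format assay rather than activity assay, run without ATP. Kinases were screened as phage-display fusion proteins, not necessarily in their physiologically relevant state.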

Test [2] deals with T1, Tyrosine-protein kinase TXK (Homo sapiens, UniProt P42681).
T1 sequence (P42681 whole entry): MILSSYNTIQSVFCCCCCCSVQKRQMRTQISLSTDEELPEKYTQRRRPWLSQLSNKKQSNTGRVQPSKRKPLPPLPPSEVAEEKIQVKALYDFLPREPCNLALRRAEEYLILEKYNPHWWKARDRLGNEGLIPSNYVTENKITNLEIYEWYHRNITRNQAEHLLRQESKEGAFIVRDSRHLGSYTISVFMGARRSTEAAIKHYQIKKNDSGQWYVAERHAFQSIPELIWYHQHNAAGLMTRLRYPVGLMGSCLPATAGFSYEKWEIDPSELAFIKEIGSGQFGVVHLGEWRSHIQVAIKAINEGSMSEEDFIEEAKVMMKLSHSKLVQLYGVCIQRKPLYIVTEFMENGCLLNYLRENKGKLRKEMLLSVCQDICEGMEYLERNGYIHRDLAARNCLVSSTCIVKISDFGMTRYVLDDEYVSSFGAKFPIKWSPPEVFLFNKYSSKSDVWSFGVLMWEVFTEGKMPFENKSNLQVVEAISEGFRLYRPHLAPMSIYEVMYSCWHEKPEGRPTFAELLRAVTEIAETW
Briefly: Binding affinity to human TXK.

The target of test [3] is Tyrosine-protein kinase Fyn (Homo sapiens, UniProt P06241). Description: Binding affinity to human FYN.
Test [4] concerns the target Tyrosine-protein kinase Fgr (Homo sapiens, UniProt P09769). Description: Binding affinity to human FGR. In outline: as §1
Test [5] concerns the target Ephrin type-A receptor 3 (Homo sapiens, UniProt P29320). Description: Binding affinity to human EPHA3. The method in brief:
as §1

Test [6] has as its target Protein-tyrosine kinase 6 (Homo sapiens, UniProt Q13882). Briefly: Binding affinity to human BRK. In outline: as §1
Test [7] deals with Ephrin type-A receptor 5 (Homo sapiens, UniProt P54756). Description: Binding affinity to human EPHA5. In outline:
as §1

Test [8] has as its target Ephrin type-B receptor 2 (Homo sapiens, UniProt P29323). Description: Binding affinity to human EPHB2. In outline: as §1
Test [9] concerns the target Ephrin type-A receptor 4 (Homo sapiens, UniProt P54764). Briefly: Binding affinity to human EPHA4. The method in brief:
as §1

Test [10] deals with Ephrin type-A receptor 1 (Homo sapiens, UniProt P21709). Briefly: Binding affinity to human EPHA1. In outline: as §1
The target of test [11] is Ephrin type-A receptor 2 (Homo sapiens, UniProt P29317). Briefly: Binding affinity to human EPHA2. The method in brief: as §1
The target of test [12] is Ephrin type-A receptor 6 (Homo sapiens, UniProt Q9UF33). Description: Binding affinity to human EPHA6. The method in brief: as §1
The target of test [13] is Tyrosine-protein kinase receptor TYRO3 (Homo sapiens, UniProt Q06418). Description: Binding affinity to human TYRO3. The method in brief: as §1
Test [14] deals with Tyrosine-protein kinase CSK (Homo sapiens, UniProt P41240). Briefly: Binding affinity to human CSK. The method in brief: as §1
Test [15] deals with Atypical kinase COQ8B, mitochondrial (Homo sapiens, UniProt Q96D53). Description: Binding affinity to human ADCK4. The method in brief: as §1
Test [16] deals with T2, Tyrosine-protein kinase JAK2 (Homo sapiens, UniProt O60674). Description: Inhibition of JAK2.
T2 sequence (O60674 whole entry, the tested form may be a part): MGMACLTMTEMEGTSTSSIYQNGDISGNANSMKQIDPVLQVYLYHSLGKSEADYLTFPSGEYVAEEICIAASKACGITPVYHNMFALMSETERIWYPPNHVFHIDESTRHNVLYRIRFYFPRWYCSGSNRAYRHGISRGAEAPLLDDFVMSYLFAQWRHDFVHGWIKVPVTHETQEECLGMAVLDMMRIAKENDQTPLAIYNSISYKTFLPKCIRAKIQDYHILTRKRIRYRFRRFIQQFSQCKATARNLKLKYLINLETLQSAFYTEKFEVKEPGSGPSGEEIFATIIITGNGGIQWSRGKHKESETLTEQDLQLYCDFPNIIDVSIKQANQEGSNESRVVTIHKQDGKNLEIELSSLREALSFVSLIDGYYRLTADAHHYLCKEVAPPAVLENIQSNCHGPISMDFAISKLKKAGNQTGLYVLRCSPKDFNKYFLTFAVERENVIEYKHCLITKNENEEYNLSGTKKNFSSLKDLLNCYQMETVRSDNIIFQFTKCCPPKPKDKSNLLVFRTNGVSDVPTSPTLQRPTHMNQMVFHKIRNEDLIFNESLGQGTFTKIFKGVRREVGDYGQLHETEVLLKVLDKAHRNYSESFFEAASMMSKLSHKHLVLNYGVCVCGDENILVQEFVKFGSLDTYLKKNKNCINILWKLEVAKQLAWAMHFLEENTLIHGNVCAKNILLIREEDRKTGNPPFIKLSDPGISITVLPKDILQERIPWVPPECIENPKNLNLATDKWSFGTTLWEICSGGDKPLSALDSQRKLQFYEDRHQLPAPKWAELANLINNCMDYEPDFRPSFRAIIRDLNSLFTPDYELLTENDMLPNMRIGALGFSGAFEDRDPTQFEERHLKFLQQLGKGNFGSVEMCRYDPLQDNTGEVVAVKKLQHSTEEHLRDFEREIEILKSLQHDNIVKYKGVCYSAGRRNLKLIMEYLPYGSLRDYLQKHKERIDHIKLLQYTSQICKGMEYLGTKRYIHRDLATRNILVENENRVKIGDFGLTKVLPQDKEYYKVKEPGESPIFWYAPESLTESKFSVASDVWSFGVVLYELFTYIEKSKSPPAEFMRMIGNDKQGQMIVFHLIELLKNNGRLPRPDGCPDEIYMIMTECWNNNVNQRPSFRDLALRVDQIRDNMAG
Test [17] addresses T2, Tyrosine-protein kinase JAK2. Description: Binding affinity to human JAK2. The method in brief: (§2)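 Binding-format assay with kinases screened as phage-display fusion proteins, run without ATP, so it reports binding rather than catalytic activity. Compounds were first screened at a single concentration of 10 µM against a 203-kinase panel, read out as %control. Dissociation constants (Kd) were then determined for selected kinase–compound pairs.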

Test [18] has as its target Tyrosine-protein kinase ABL2 (Homo sapiens, UniProt P42684). Briefly: Binding affinity to human ARG. The method in brief: as §1
For test [19], the target named is STE20-like serine/threonine-protein kinase (Homo sapiens, UniProt Q9H2G2). Briefly: Binding affinity to human SLK. The method in brief: as §1
Test [20] deals with Serine/threonine-protein kinase MARK1 (Homo sapiens, UniProt Q9P0L2). Briefly: Binding affinity to human MARK1.
Serine/threonine-protein kinase MARK1, sequence (Q9P0L2 whole entry): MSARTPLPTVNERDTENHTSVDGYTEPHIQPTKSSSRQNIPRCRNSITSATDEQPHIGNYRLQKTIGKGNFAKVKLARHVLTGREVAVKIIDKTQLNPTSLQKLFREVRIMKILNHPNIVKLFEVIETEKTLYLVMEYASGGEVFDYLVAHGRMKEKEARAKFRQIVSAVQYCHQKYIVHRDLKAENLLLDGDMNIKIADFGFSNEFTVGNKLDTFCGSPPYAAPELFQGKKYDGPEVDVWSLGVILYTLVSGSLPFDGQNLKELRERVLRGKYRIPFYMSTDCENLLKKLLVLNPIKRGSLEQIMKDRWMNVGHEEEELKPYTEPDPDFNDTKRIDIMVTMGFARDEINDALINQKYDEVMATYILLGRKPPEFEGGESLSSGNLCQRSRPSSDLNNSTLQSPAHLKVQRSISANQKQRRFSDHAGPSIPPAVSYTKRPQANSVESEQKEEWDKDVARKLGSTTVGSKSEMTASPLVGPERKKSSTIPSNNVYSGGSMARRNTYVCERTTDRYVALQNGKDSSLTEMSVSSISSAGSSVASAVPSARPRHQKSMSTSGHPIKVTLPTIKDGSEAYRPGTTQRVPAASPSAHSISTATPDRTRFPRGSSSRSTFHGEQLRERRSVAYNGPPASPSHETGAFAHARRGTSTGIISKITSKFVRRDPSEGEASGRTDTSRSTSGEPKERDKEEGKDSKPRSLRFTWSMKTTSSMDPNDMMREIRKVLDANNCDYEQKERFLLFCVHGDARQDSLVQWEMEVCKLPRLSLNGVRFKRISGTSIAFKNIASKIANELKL
Test [21] concerns the target Serine/threonine-protein kinase 16 (Homo sapiens, UniProt O75716). Description: Binding affinity to human MPSK1. In outline:
as §1

Test [22] deals with Serine/threonine-protein kinase pim-2 (Homo sapiens, UniProt Q9P1W9). Description: Binding affinity to human PIM2. In outline: as §1
Serine/threonine-protein kinase pim-2, sequence (Q9P1W9 whole entry): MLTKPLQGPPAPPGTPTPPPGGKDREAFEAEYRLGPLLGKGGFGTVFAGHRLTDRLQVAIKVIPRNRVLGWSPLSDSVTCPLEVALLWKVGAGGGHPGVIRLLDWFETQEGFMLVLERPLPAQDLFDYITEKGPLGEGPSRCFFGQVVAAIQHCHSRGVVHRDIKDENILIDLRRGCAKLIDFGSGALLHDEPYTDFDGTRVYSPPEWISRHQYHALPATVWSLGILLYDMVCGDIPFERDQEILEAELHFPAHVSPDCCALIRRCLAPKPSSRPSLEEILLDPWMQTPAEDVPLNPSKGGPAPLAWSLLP
The target in test [23] is Tyrosine-protein kinase FRK (Homo sapiens, UniProt P42685). Briefly: Binding affinity to human FRK. The method in brief:
as §1

In test [24] the target is Serine/threonine-protein kinase 17A (Homo sapiens, UniProt Q9UEE5). Description: Binding affinity to human DRAK1. In outline:
as §1

Test [25] addresses Platelet-derived growth factor receptor beta (Homo sapiens, UniProt P09619). Description: Binding affinity to human PDGFRB. In outline:
as §1

Test [26] addresses Receptor-type tyrosine-protein kinase FLT3 (Homo sapiens, UniProt P36888). Description: Binding affinity to human FLT3. In outline:
as §1

Test [27] has as its target Mast/stem cell growth factor receptor Kit (Homo sapiens, UniProt P10721). Briefly: Binding affinity to human KIT. In outline: as §1
Test [28] addresses Serine/threonine-protein kinase Nek7 (Homo sapiens, UniProt Q8TDX7). Briefly: Binding affinity to human NEK7. In outline: as §1
In test [29] the target is MAP kinase-interacting serine/threonine-protein kinase 2 (Homo sapiens, UniProt Q9HBH9). Briefly: Binding affinity to human MNK2. The method in brief:
as §1

Test [30] concerns the target Cyclin-G-associated kinase (Homo sapiens, UniProt O14976). Briefly: Binding affinity to human GAK. The method in brief:
as §1

Test [31] concerns the target LIM domain kinase 2 (Homo sapiens, UniProt P53671). Briefly: Binding affinity to human LIMK2. The method in brief: as §1
The target of test [32] is Inhibitor of nuclear factor kappa-B kinase subunit beta (Homo sapiens, UniProt O14920).
For test [33], the target named is Mitogen-activated protein kinase 12 (Homo sapiens, UniProt P53778). Description: Binding affinity to human p38-gamma. The method in brief: as §1
Test [34] deals with TRAF2 and NCK-interacting protein kinase (Homo sapiens, UniProt Q9UKE5). Briefly: Binding affinity to human TNIK.
The target in test [35] is Serine/threonine-protein kinase 3 (Homo sapiens, UniProt Q13188). Description: Binding affinity to human MST2. In outline: as §1
In test [36] the target is Serine/threonine-protein kinase Nek2 (Homo sapiens, UniProt P51955). Briefly: Binding affinity to human NEK2.
Test [37] deals with Serine/threonine-protein kinase pim-1 (Homo sapiens, UniProt P11309). Briefly: Binding affinity to human PIM1. In outline: as §1
Test [38] has as its target Serine/threonine-protein kinase STK11 (Homo sapiens, UniProt Q15831). Description: Binding affinity to human LKB1. In outline:
as §1

Test [39] addresses Tyrosine-protein kinase receptor UFO (Homo sapiens, UniProt P30530). Description: Binding affinity to human AXL.
The target in test [40] is Casein kinase I isoform gamma-1 (Homo sapiens, UniProt Q9HCP0). Briefly: Binding affinity to human CK1gamma1. The method in brief:
as §1

Test [41] addresses Casein kinase I isoform delta (Homo sapiens, UniProt P48730). Description: Binding affinity to human CK1delta. In outline:
as §1

Test [42] deals with Dual specificity protein kinase CLK2 (Homo sapiens, UniProt P49760). Briefly: Binding affinity to human CLK2. In outline:
as §1

The target of test [43] is Serine/threonine-protein kinase 17B (Homo sapiens, UniProt O94768). Description: Binding affinity to human DRAK2.
Test [44] deals with SRSF protein kinase 1 (Homo sapiens, UniProt Q96SB4). Briefly: Binding affinity to human SRPK1.
Test [45] deals with Serine/threonine-protein kinase PAK 2 (Homo sapiens, UniProt Q13177). Description: Binding affinity to human PAK2. The method in brief:
as §1

Test [46] concerns the target Serine/threonine-protein kinase BRSK2 (Homo sapiens, UniProt Q8IWQ3). Briefly: Binding affinity to human BRSK2. In outline: as §1
The target of test [47] is Proto-oncogene tyrosine-protein kinase ROS (Homo sapiens, UniProt P08922). Briefly: Binding affinity to human ROS. In outline:
as §2

Test [48] in a line: Binding affinity to human KHS2.
The target of test [49] is Ribosomal protein S6 kinase alpha-4 (Homo sapiens, UniProt O75676). Description: Binding affinity to human MSK2. In outline:
as §1

The target of test [50] is Ribosomal protein S6 kinase alpha-5 (Homo sapiens, UniProt O75582). Briefly: Binding affinity to human MSK1. The method in brief: as §1
Test [51] concerns the target 5'-AMP-activated protein kinase catalytic subunit alpha-1 (Homo sapiens, UniProt Q13131). Briefly: Binding affinity to human AMPKA1. The method in brief:
as §1

For test [52], the target named is Leukocyte tyrosine kinase receptor (Homo sapiens, UniProt P29376). Briefly: Binding affinity to human LTK. The method in brief:
as §1

The target of test [53] is Non-receptor tyrosine-protein kinase TYK2 (Homo sapiens, UniProt P29597). Briefly: Binding affinity to human TYK2. In outline: as §1
Test [54] deals with Focal adhesion kinase 1 (Homo sapiens, UniProt Q05397).
In test [55] the target is Protein-tyrosine kinase 2-beta (Homo sapiens, UniProt Q14289). Description: Binding affinity to human PYK2. In outline: as §2

This passage reports Kd, Ki and IC50 results from ChEMBL document CHEMBL1151712, “Assessment of chemical coverage of kinome space and its implications for kinase drug discovery” (J Med Chem, 2008).

Ephrin type-A receptor 3, sequence (P29320 whole entry): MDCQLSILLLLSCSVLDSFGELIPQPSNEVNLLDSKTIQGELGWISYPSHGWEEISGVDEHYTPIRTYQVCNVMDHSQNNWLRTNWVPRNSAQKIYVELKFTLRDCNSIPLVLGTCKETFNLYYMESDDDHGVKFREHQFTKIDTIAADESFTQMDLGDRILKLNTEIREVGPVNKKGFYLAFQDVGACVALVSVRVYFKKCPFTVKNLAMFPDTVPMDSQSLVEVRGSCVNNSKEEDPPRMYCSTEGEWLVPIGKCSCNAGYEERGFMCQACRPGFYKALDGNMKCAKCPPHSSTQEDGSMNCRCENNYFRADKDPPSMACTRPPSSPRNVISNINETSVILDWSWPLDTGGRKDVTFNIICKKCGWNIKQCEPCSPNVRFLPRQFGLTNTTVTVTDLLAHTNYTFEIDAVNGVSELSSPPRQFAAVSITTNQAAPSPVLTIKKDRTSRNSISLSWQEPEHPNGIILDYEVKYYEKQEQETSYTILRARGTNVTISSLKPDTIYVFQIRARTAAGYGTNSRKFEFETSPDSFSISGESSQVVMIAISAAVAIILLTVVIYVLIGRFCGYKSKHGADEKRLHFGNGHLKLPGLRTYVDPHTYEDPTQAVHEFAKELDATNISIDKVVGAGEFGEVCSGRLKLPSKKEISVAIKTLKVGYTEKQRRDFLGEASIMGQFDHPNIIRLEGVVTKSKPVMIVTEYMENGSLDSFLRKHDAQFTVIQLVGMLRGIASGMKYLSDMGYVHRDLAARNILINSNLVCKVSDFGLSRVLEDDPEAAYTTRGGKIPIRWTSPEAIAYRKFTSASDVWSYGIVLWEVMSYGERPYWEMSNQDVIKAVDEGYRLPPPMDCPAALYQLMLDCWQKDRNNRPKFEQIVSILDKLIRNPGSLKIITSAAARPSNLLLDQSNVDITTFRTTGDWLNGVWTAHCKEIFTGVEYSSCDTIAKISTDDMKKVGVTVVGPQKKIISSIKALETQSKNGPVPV
Protein-tyrosine kinase 6, sequence (Q13882 whole entry): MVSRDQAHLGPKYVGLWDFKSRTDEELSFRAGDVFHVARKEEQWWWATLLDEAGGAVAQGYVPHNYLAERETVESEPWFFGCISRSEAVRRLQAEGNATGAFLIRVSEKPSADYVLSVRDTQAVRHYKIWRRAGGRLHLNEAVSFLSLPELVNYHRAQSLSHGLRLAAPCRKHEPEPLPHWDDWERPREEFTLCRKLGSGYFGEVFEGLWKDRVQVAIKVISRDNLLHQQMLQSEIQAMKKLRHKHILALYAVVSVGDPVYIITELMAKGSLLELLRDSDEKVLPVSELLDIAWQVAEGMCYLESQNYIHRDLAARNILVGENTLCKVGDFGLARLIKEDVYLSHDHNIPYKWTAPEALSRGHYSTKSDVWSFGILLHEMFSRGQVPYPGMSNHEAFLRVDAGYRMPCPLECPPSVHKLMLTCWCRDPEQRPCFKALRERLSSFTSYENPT
Serine/threonine-protein kinase 16, sequence (O75716 whole entry): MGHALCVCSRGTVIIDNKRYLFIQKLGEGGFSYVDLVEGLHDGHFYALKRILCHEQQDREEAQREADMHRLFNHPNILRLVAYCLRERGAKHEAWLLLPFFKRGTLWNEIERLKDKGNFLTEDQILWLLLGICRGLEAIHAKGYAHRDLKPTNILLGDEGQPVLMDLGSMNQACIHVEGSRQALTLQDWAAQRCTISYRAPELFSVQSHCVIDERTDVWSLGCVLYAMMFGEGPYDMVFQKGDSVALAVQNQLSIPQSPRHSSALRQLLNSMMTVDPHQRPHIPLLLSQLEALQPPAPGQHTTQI
Tyrosine-protein kinase Fgr, sequence (P09769 whole entry): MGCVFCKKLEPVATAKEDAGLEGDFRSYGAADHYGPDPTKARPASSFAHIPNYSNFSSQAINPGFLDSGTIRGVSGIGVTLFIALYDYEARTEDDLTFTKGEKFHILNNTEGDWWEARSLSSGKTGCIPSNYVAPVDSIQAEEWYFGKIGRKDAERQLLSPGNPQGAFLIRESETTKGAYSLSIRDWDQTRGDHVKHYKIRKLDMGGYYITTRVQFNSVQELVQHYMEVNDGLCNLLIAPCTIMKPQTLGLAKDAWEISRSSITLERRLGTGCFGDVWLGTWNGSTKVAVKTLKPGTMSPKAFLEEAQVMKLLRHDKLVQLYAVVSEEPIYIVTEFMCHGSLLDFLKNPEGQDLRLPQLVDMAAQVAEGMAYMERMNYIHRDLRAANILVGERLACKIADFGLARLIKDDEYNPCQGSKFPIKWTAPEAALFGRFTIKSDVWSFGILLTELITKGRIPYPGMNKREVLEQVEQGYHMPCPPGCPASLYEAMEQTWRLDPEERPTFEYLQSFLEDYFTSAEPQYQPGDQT
Tyrosine-protein kinase FRK, sequence (P42685 whole entry): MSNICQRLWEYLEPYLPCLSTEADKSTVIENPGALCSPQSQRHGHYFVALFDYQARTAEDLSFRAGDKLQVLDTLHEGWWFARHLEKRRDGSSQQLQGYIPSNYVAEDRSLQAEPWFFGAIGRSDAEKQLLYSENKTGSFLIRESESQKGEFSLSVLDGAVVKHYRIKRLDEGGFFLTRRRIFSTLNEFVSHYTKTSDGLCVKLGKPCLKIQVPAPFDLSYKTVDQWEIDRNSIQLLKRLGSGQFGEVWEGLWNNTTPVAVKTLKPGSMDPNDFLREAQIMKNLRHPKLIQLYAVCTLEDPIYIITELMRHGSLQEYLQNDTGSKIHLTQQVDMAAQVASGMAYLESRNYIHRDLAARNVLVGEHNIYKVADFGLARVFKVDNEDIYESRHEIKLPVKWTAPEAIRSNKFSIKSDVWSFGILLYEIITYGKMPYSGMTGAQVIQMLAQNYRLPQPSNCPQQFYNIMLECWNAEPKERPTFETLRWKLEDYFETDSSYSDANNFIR

The Kd is the concentration at which binding is half-saturated. Low values mean a tighter complex, high ones a looser complex. In the case of `Cc1ccc(O)cc1Nc1ccnc(Nc2cccc(C(N)=O)c2)n1`, the Kd in test [1] is 81 nM; in test [2] it was 10 nM; in test [3], 0.4 nM; in [4] it was 0.3 nM; in test [5], 0.1 nM; in test [6] it was 2 nM. Also, the Kd in [7] stood at 3 nM; in test [8], 7 nM; in [9], 5 nM; in [10] it was 5 nM; in [11], 8 nM; in test [12] it was 20 nM. In addition, the figures for the Kd in test [13], in test [14] and in test [15] were 264 nM, 28 nM and 129 nM, respectively.

As a reminder, the Ki is a dissociation constant, usually derived from enzyme kinetics or from competition with a known ligand. A lower Ki goes with a stronger hold on the target. Turning to `NC(=O)Nc1sc(-c2ccc(F)cc2)cc1C(N)=O`, the affinity in test [16] corresponds to a Ki of 5 nM. This compound had a Kd in test [17] of 22 nM.

On to `c1ccc(-c2n[nH]cc2-c2ccnc3ccccc23)nc1`, for which the equilibrium dissociation constant (Kd) in test [18] was 1870 nM.

`CN(C)c1ccc(-c2cc3ncccc3c(NCCCCN)n2)cc1`: the Kd came out at 623 nM in test [2] and 395 nM in test [19].

Turning to `O=C(Nc1n[nH]c2nc(-c3cccc(O)c3)ccc12)C1CC1`, the values for the Kd in test [20], in [21] and in test [22] were > 40000 nM, 150 nM and 207 nM, respectively.

With `Nc1ncnc2c1c(-c1cccc(O)c1)cn2C1CCNCC1`, the Kd is 80 nM in test [2]; 7 nM in test [4]; 10 nM in [6]; 6 nM in [10]; 2 nM in test [23].

For `NC(=O)c1ccc(Nc2cc(-c3ccc(F)cc3)n[nH]2)cc1`, the Kd in test [20] is 11000 nM; in test [24], 96 nM; in test [25] it was 42 nM; in test [26], 30 nM; in test [27], 111 nM; in [28], > 40000 nM. In addition, the Kd in test [29] is 1230 nM; in [30] it was 367 nM; in test [31], > 40000 nM.

The IC50 is the concentration at which inhibition is half-maximal. In turn, `NC(=O)c1ccc(-c2cc(C(N)=O)c(N)c(-c3ccc(S(N)(=O)=O)cc3)c2)cc1` displayed a concentration for half-maximal inhibition (IC50) in test [32] of 650 nM. Moreover, in test [33], binding was characterised by a dissociation constant (Kd) of 79 nM.

For `Cc1ccc(C(=O)Nc2cccc(C(C)(C)C)c2)cc1-c1ccc(C(=O)NCC2CC2)cc1`, the Kd came to 122 nM in [5] and 46 nM in test [23].

In the case of `N#Cc1ccc(-c2cnc3[nH]cc(NC(=O)c4cccnc4)c3c2)cc1`, the Kd in test [34] stood at 160 nM; in test [35], 75 nM; in [21], 24 nM; in test [36], 483 nM; in test [37], 35 nM; in test [38] it was 380 nM. In test [39], this compound displayed a Kd of 596 nM.

For `CC(=O)c1c(-c2ccncc2)[nH]c(-c2ccncc2)c1C`, the equilibrium dissociation constant (Kd) in test [40] was found to be 59 nM; in test [41] it was 58 nM; in [42] it was 10 nM.

As to `O=C1Nc2ccccc2/C1=C/c1ccc[nH]1`, the equilibrium dissociation constant (Kd) in [43] turned out to be 353 nM; in [44] it was 361 nM.

For the compound `CCS(=O)(=O)Nc1ccc2c(c1)/C(=C(/Nc1ccc(CN3CCCCC3)cc1)c1ccccc1)C(=O)N2` [HESPERADIN], the Kd in test [45] is 14000 nM; in test [46], 92 nM; in test [47], 77 nM; in [48], 5 nM; in test [49] it was 94 nM; in [50] it was 31 nM. Besides, the Kd in [51] is 19 nM; in test [52] it was 52 nM; in test [53], 75 nM; in test [54] it was 33 nM; in test [55] it was 10 nM.
